Results from ChEMBL document CHEMBL4834426, “Antimalarial Benzimidazole Derivatives Incorporating Phenolic Mannich Base Side Chains Inhibit Microtubule and Hemozoin Formation: Structure-Activity Relationship and In Vivo Oral Efficacy Studies” (J Med Chem, 2021).
In brackets after ≈: the same amount, converted by molar mass. Activity calls are given as the source filed them. The rule behind the calls is not given here.

What was measured:
Plasmodium falciparum [1] = assay: Antimalarial activity against asexual blood stage drug-sensitive Plasmodium falciparum NF54 infected in erythrocytes assessed as reduction in parasitemia incubated up to 72 hrs by [3H]hypoxanthine incorporation assay; format: functional, organism-based
In short: (§1)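 [³H]-Hypoxanthine incorporation assay (modified) on asexual blood-stage P. falciparum in vitro. IC₅₀ values are means of ≥2 independent experiments.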

Plasmodium falciparum [2] = assay: Antiplasmodial activity against […] Plasmodium falciparum NF54 early gametocytes transfected with GFP-Luc […] incubated for 48 hrs by microscopy based luciferase reporter gene assay relative to control; format: functional, organism-based; details: NF54, 48 h
In short: (§2)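 Transgenic NF54-Pfs16-GFP-Luc gametocytes, read by luciferase reporter. Early assays were set up on day 5 (50% stage II/50% stage III) and late assays on day 10 (40% stage IV/60% stage V). Luciferin was added to lysates at room temperature and bioluminescence read. Methylene blue (5 μM) was the reference. Single-point screens at 1 and 5 μM used n=1 in technical triplicate. IC₅₀ came from a normalized nonlinear fit, n≥3 in triplicate.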

CHO = assay: Cytotoxicity against CHO cells assessed as inhibition of cell viability by MTT assay; format: cell-based; details: Cricetulus griseus
[3] = Kinetic solubility of the compound in pH 6.5 incubated for 24 hrs by HPLC-DAD analysis; format: physicochemical; details: buffer, read-out: Kinetic_solubility
In short: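 Miniaturized shake-flask method. 10 mM DMSO stock dried down, phosphate buffer pH 6.5 added, shaken 24 h at 25 °C. Centrifuged 3500g for 15 min; supernatant analyzed by HPLC-DAD against 10−220 μM DMSO calibration curve. Reserpine, hydrocortisone and MMV390048 as controls.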

[4] = Metabolic stability in mouse liver microsomes assessed as compound remaining at 1 uM incubated for 30 mins by LC-MS/MS analysis; format: ADME, Microsome; details: read-out: Stabilty
In short: (§3)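 Single-point design: 1 μM compound with 0.4 mg/mL liver microsomes in 0.1 M phosphate buffer pH 7.4 for 30 min. Quenched with ice-cold acetonitrile containing carbamazepine internal standard, centrifuged, analyzed by LC−MS/MS. Percent remaining from internal-standard-corrected peak areas at 30 min versus 0 min. Propranolol, midazolam and MMV390048 as controls.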

Plasmodium falciparum [5] = assay: Antiplasmodial activity against […] Plasmodium falciparum NF54 early gametocytes transfected with GFP-Luc […] at 1 uM incubated for 48 hrs by microscopy based luciferase reporter gene assay relative to control; format: functional
In short: (§4)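 NF54-Pfs16-GFP-Luc gametocytes, assays set up day 5 (early, stage II/III) or day 10 (late, stage IV/V). Culture at 2−3% gametocytemia, 1.5% hematocrit, 48 h drug exposure at 37 °C under 90% N₂/5% O₂/5% CO₂. Lysates mixed with luciferin; bioluminescence read with 10 s integration. Dual-point: one biological repeat in technical triplicate. Methylene blue (5 μM) reference.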

[6] = Resistance index, ratio of IC50 for antimalarial activity against asexual blood stage multi drug-resistant Plasmodium falciparum K1 to IC50 for antimalarial activity against asexual blood stage drug-sensitive Plasmodium falciparum NF54; format: functional
In short: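 Resistance index is IC₅₀(K1)/IC₅₀(NF54). Both IC₅₀s came from the [³H]-hypoxanthine incorporation assay, as means of ≥2 independent experiments.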

Plasmodium falciparum [7] = assay: Antiplasmodial activity against […] Plasmodium falciparum NF54 early gametocytes transfected with GFP-Luc […] at 5 uM incubated for 48 hrs by microscopy based luciferase reporter gene assay relative to control; format: functional; in short: as §4
[8] = Metabolic stability in human liver microsomes assessed as compound remaining at 1 uM incubated for 30 mins by LC-MS/MS analysis; format: ADME, Microsome; details: read-out: Stabilty; in short: as §3
Plasmodium berghei = assay: Antimalarial activity against GFP-transfected Plasmodium berghei ANKA infected in NMRI mouse model assessed as reduction in parasitemia at 50 mg/kg, po dosed 4 times relative to control; format: functional; design: scale not given: the % may be the effect or the level left
In short: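 Mice (n = 3) infected with GFP-transfected P. berghei ANKA. Compound in 70% Tween-80/30% ethanol, diluted 10-fold in water, given orally at 4, 24, 48 and 72 h post-infection. Blood taken day 4 (96 h); parasitemia by flow cytometry, detection limit 0.1%. Activity = difference in mean % parasitemia between control and treated, as % of control.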

Plasmodium falciparum [9] = assay: Antimalarial activity against asexual blood stage multi drug-resistant Plasmodium falciparum K1 infected in erythrocytes assessed as reduction in parasitemia incubated up to 72 hrs by [3H]hypoxanthine incorporation assay; format: functional, organism-based; in short: as §1
[10] = Metabolic stability in rat liver microsomes assessed as compound remaining at 1 uM incubated for 30 mins by LC-MS/MS analysis; format: ADME, Microsome; details: read-out: Stabilty; in short: as §3
[11] = Selectivity index, ratio of IC50 for Cytotoxicity against CHO cells assessed as inhibition of cell viability by MTT assay to IC50 for antimalarial activity against asexual blood stage Plasmodium falciparum NF54 assessed as reduction in parasitemia incubated up to 72 hrs by [3H]hypoxanthine incorporation assay; format: toxicity, cell-based; details: hamster, read-out: Selectivity Index
In short: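 Selectivity index is IC₅₀(CHO)/IC₅₀(NF54). […] IC₅₀ came from nonlinear dose-response fitting. Parasite IC₅₀ came from the [³H]-hypoxanthine assay.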

Plasmodium falciparum [12] = assay: Antiplasmodial activity against […] Plasmodium falciparum NF54 late gametocytes transfected with GFP-Luc […] at 5 uM incubated for 48 hrs by microscopy based luciferase reporter gene assay relative to control; format: functional; in short: as §4
Plasmodium falciparum [13] = assay: Antiplasmodial activity against […] Plasmodium falciparum NF54 late gametocytes transfected with GFP-Luc […] at 1 uM incubated for 48 hrs by microscopy based luciferase reporter gene assay relative to control; format: functional; in short: as §4
Hemozoin [14] = assay: Inhibition of beta-hematin formation […] incubated for 5 hrs by NP40 detergent-mediated assay
In short: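 Cell-free β-hematin formation assay in NP-40 (305.5 μM) lipid-mimic medium. Compounds from 20 mM stock serially diluted across wells, in duplicate. Hematin suspended in 1 M acetate buffer pH 4.8; plates incubated ~5 h at 37 °C. Then pyridine solution (with HEPES pH 7.4) and acetone added; absorbance at 405 nm. IC₅₀ by curve fit.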

Hemozoin [15] = assay: Inhibition of Beta-hematin in early ring stage Plasmodium falciparum parasitized red blood cells assessed as hemozoin formation formation after 32 hrs by Giemsa staining based haemocytometric counting method
Plasmodium falciparum [16] = assay: Antiplasmodial activity against […] Plasmodium falciparum NF54 late gametocytes transfected with GFP-Luc […] incubated for 48 hrs by microscopy based luciferase reporter gene assay relative to control; format: functional, organism-based; details: NF54, 48 h; in short: as §2
[17] = Inhibition of tubulin polymerization in asexual blood stage Plasmodium falciparum NF54

Row | SMILES | IC50 (Plasmodium falciparum [1]) [nM] | IC50 (Plasmodium falciparum [2]) [nM] | IC50 (CHO) [nM] | solubility kinetic at 24 h [3] [µM] | remaining at 0.5 h, 1 µM [4] [%] | inhibition at 1 µM (Plasmodium falciparum [5]) [%] | Ratio IC50 [6] | inhibition at 5 µM (Plasmodium falciparum [7]) [%] | remaining at 0.5 h, 1 µM [8] [%] | Activity (Plasmodium berghei) [%] | IC50 (Plasmodium falciparum [9]) [nM] | remaining at 0.5 h, 1 µM [10] [%] | selectivity ratio at 72 h [11] | inhibition at 5 µM (Plasmodium falciparum [12]) [%] | inhibition at 1 µM (Plasmodium falciparum [13]) [%] | IC50 (Hemozoin [14]) [nM] | Activity (Hemozoin [15]) | IC50 (Plasmodium falciparum [16]) [nM] | IC50 [17] [nM]
1 | CC(C)(C)NCc1cc(Cl)cc(Nc2nc3cc(F)c(F)cc3n2Cc2ccc(C(F)(F)F)cc2)c1O | 190 | 690 | > 50000 | < 5 | 94 | 14 | 0.47 | 70 | 89 | <40 | 90 | 94 | > 263 | 1 | 31 | – | – | – | –
2 | CCNCc1cc(C)cc(Nc2nc3ccccc3n2Cc2ccc(C(F)(F)F)cc2)c1O | 780 | 990 | 18800 | 35 (≈ 15.9 µg/mL) | 52 | 30 | 0.39 | 95 | 98 | – | 300 | 51 | 24.1 | 14 | 0 | – | – | – | –
3 | CCN(CC)Cc1c(Cl)ccc(Nc2nc3ccccc3n2Cc2ccc(C(F)(F)F)cc2)c1O | 1840 | 3060 | > 50000 | – | – | 7 | 0.21 | 59 | – | – | 380 | – | > 27 | 1 | 5 | – | – | – | –
4 | CCNCc1cc(Cl)cc(Nc2nc3ccccc3n2Cc2ccc(C(F)(F)F)cc2)c1O | 280 | 430 | 33800 | 12 (≈ 5.7 µg/mL) | 73 | 66 | 0.39 | 91 | 94 | <40 | 110 | 66 | 121 | 8 | 0 | 33300 | inactive | > 5000 | –
5 | CCN(CC)Cc1cc(C)cc(Nc2nc3ccccc3n2Cc2ccc(C(F)(F)F)cc2)c1O | 190 | 110 | 29300 | < 5 | < 7 | 91 | 0.32 | 97 | 36 | – | 60 | < 7 | 154 | 62 | 41 | – | – | – | –
6 | Cc1cc(CNC(C)(C)C)c(O)c(Nc2nc3ccccc3n2Cc2ccc(C(F)(F)F)cc2)c1 | 400 | 920 | 30000 | 50 (≈ 24.1 µg/mL) | 62 | 45 | 0.58 | 96 | 99 | <40 | 230 | 41 | 75.1 | 62 | 0 | – | – | – | –
7 | Cc1cc(CNC(C)(C)C)c(O)c(Nc2nc3cc(F)c(F)cc3n2Cc2ccc(C(F)(F)F)cc2)c1 | 250 | 520 | 10000 | < 5 | > 99 | 60 | 0.6 | 96 | 90 | – | 150 | 89 | 40.2 | 73 | 0 | – | – | – | –
8 | COC(=O)Nc1nc2cc(C(=O)c3ccccc3)ccc2[nH]1 [MEBENDAZOLE] | – | – | – | – | – | – | – | – | – | – | – | – | – | – | – | – | – | – | 200000
9 | COc1cc2c(c(OC)c1OC)-c1ccc(OC)c(=O)cc1[C@@H](NC(C)=O)CC2 [COLCHICINE] | – | – | – | – | – | – | – | – | – | – | – | – | – | – | – | – | – | – | 10000
10 | CCCSc1ccc2[nH]c(NC(=O)OC)nc2c1 [ALBENDAZOLE] | – | – | – | – | – | – | – | – | – | – | – | – | – | – | – | – | – | – | 30000
11 | CCN(CC)Cc1cc(Cl)cc(Nc2nc3ccccc3n2Cc2ccc(C(F)(F)F)cc2)c1O | 150 | 56 | > 50000 | – | – | 69 | 0.33 | 89 | – | – | 50 | – | > 333 | 10 | 2 | – | – | 1900 | –
12 | CC(C)(C)NCc1cc(Cl)cc(Nc2nc3ccccc3n2Cc2ccc(C(F)(F)F)cc2)c1O | 280 | 590 | 36300 | < 5 | 36 | 44 | 0.21 | 92 | 81 | – | 60 | 9 | 130 | 0 | 0 | – | – | – | –
13 | CCN(CC)Cc1cc(C)cc(Nc2nc3ccccc3n2Cc2ccc(F)cc2)c1O | 550 | 880 | 18700 | – | – | 81 | 0.38 | 97 | – | – | 210 | – | 34 | 58 | 41 | – | – | – | –
14 | CCN(CC)Cc1cccc(Nc2nc3ccccc3n2Cc2ccc(C(F)(F)F)cc2)c1O | 440 | 1450 | > 50000 | – | – | 71 | 0.3 | 93 | – | – | 130 | – | > 113 | 56 | 35 | – | – | – | –
15 | CCNCc1cc(C)cc(Nc2nc3cc(F)c(F)cc3n2Cc2ccc(C(F)(F)F)cc2)c1O | 260 | 210 | 2040 | 16 (≈ 7.85 µg/mL) | 93 | 86 | 0.5 | 94 | 99 | – | 130 | 77 | 7.84 | 24 | 0 | – | – | 2330 | –
16 | CCN(CC)Cc1cc(F)cc(Nc2nc3ccccc3n2Cc2ccc(C(F)(F)F)cc2)c1O | 170 | 97 | > 50000 | – | – | 74 | 1.12 | 90 | – | – | 190 | – | > 294 | 10 | 0 | – | – | > 5000 | –
